# High-throughput results from PubChem BioAssay.
# WT yeast gro inh: growth inhibition of WT yeast, mitochondrial fusion screen; mitochondrial fusion phenotypic screen, WT strain; inhibition, % at 10 µM; hit rate 2.1% among 190,000; in the data active = inhibition above about 58%; tested in S. cerevisiae
# T cruzi repl: T. cruzi replication inhibition | T. cruzi beta-gal in NIH3T3, luminescence, 90 h | inhibition, % (concentration not given with the values) | hit rate 1.4% among 300,000 | AID 1885;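 active = mean inhibition across valid replicates above about 55%, limit read from the data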;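 note: signal also drops with host cell toxicity which is not excluded here; 0% = plate median of DMSO wells and 100% = zero luminescence signal; higher percent means less beta-gal luminescence so fewer parasites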
#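 System: NIH/3T3 fibroblasts plus reporter T. cruzi. Medium: DMEM plus 2% FBS. Probe or stimulus: 5000 reporter trypomastigotes per well. Compound: single 50 nL compound addition per well in DMSO. Incubation: co-culture of at least 90 h after 3 h attachment. Detection: GalScreen β-gal luminescence, detergent lysis, 60 min. Evaluation: parasite load inhibition, %.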
# Efflux pump inh: antifungal efflux pump inhibition, Nile Red retention | inhibition, % at 10 µM | S. cerevisiae Candida pump triplex | hit rate 0.44% among 330,000;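 active = plate passing quality check with inhibition over a set limit, or well fluorescence over plate mean plus 4 SD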;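 note: Nile Red retained in pooled yeast measured as flow cytometry median fluorescence; 0% = buffer negative control and 100% = Enniatin B positive control; higher means more Nile Red kept so more efflux inhibition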
# CSC inhib: blocks cancer stem cells; cancer stem cell-like cells viability, luminescence; inhibition, % at 7.5 µM; hit rate 1.1% among 300,000; in the data active = inhibition above about 75%; tested in HMLE shEcad cells
# Beta cell apopt: beta cell apoptosis inhibition. INS-1E cytokine-induced death, ATP luminescence, 48 h; percent of positive-control rescue, neutral wells zero. protection from apoptosis, % (test concentration not listed). hit rate 0.8% among 300,000. AID 435005;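 active = Every replicate reaches about 75%, or at least half do and their mean reaches it too, limit read from the data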;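 note: 0% = cytokine-treated negative control wells and 100% = positive control rescue; higher means more ATP so stronger rescue from cytokine killing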
# Mot1-301 SUMO: blocks SUMOylation pathway, rescuing yeast Mot1-301 growth; S. cerevisiae Mot1-301 growth rescue, ATP luminescence, 38.5C; percent above DMSO median, 100 means doubled; growth rescue, % at 18.8 µM; hit rate 1% among 320,000; AID 2716;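 active = every valid replicate shows activation above 250% relative to neutral control wells; inactive = the rest, any valid replicate at or below 250%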;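 note: OY570 slx delta 5 strain wells were the positive control but not used for scaling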
# Yeast cmpd fluor: flagged as fluorescent in efflux inhibitor counter-screen. shares compounds with Efflux pump inh. S. cerevisiae AD/pABC3, compound fluorescence, flow cytometry. fluorescence ratio to DMSO, % at 10 µM. hit rate 4% among 1,700;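 active = fluorescence ratio to DMSO above its plate's cutoff, the plate mean ratio plus 5 SD, cut at about 210% in these data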;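 note: unstained yeast with no Nile Red so the signal is compound autofluorescence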
# CaMdr1 efflux inh: inhibitors of Candida albicans Mdr1 efflux pump | shares compounds with Efflux pump inh | S. cerevisiae AD/CaMDR1, Nile Red efflux, flow cytometry | inhibition, % at 10 µM | hit rate 1% among 1,700 | AID 588518; in the data active = inhibition above about 26%;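 note: 0% = DMSO vehicle and 100% = reference inhibitor; higher means more Nile Red retained so more efflux inhibition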
# Cdr2 pump inh: inhibitors of Candida albicans Cdr2 efflux pump. S. cerevisiae AD/CaCDR2, Nile Red retention, flow cytometry. shares compounds with Efflux pump inh. Nile Red retention ratio vs DMSO, % at 10 µM. hit rate 4% among 1,700; in the data active = Nile Red retention ratio vs DMSO above about 190%;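 note: higher ratio means more blocking of Cdr2 efflux of the dye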
# Cdr1 pump inh: Candida Cdr1 efflux pump inhibition; hit rate 1% among 1,700; AID 588522; shares compounds with Efflux pump inh; S. cerevisiae AD/CaCDR1, Nile Red efflux, flow cytometry; inhibition, % at 10 µM;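 active = inhibition above the screen-wide mean plus twice its standard deviation, cut at about 32% in these data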
# An asterisk follows results filed as active; u = inconclusive; x = no result shown; + = active, no number. Hits are enriched below; roughly 4.8% of the tested compounds scored in any of these assays.
SMILES,WT yeast gro inh,T cruzi repl,Efflux pump inh,CSC inhib,Beta cell apopt,Mot1-301 SUMO,Yeast cmpd fluor,CaMdr1 efflux inh,Cdr2 pump inh,Cdr1 pump inh
CN(C)CC/C=C1/c2ccccc2Sc2ccc(Cl)cc21,x,29,0,3,6,-26,97,0,94,0
Cc1cc(C(=O)NC2CC(C)(C)Cc3c2cnn3-c2cccc(F)c2)n(C)n1 (stereo not given),x,0,0,6,x,-16,106,0,123,0
CC(=O)c1ccc(NS(=O)(=O)Cc2ccc(Cl)cc2)cc1,20,-19,0.8*,x,-5,28,103,0,101,0
CCOC(=O)c1cnn(-c2nc(OCC)cc(OCC)n2)c1C,9,-13,0,-2,4,-1,x,x,x,x
CC(CC(=O)Nc1ccc(S(=O)(=O)N2CCOCC2)cc1)c1ccccc1 (stereo not given),x,-11,0,3,0,-14,x,x,x,x
COCc1cc(N2CCCC2)nc(-c2ccccc2)n1,-11,13,0,-8,x,3,x,x,x,x
O=[N+]([O-])c1ccc(N2CCc3ccccc3C2)nc1,x,0,0.6*,0,7,0,110,0,131,0
O=C(Nc1ccc(S(=O)(=O)Nc2nccs2)cc1)c1ccc(N2C(=O)c3ccccc3C2=O)cc1,0,-10,0,6,-3,31,x,x,x,x
COc1cccc(/C=N/n2c(N)c(S(=O)(=O)c3cccs3)c3nc4ccccc4nc32)c1,-1,28,0,-5,5,0,x,x,x,x
O=C1/C(=C/c2cccs2)SC(=S)N1NS(=O)(=O)c1ccccc1,x,-7,0,7,4,37,80,0,81,0
CC(Nc1nc(-c2ccccc2)nc2ccccc12)c1ccccc1 (stereo not given),68,25,1.9*,u,6,28,100,0,106,0
NC(=O)c1nc(-c2cccs2)nc2c1[nH]c(=O)n2-c1ccc(F)cc1,-6,-18,0,18,42,-10,103,0,106,0
COc1ccc(-c2ccc(-c3noc(-c4ccccc4OC)n3)c(OC)n2)cc1,-1,33,0.5*,13,11,5,99,0,116,0
COCCNC(=O)/C(C#N)=C/C(C)=C/c1ccccc1,1,-12,17*,3,5,-9,99,0,102,0
CCN1CCN(CC(=O)Nc2cc(C(F)(F)F)ccc2OCCOC)CC1,x,8,1.3*,12,9,-14,104,0,107,0
CC(C)(C)NC(=O)c1nc2nc(-c3ccccc3)cc(C(F)(F)F)n2n1,-15,20,8.2*,-26,7,-8,103,0,98,0
CN(CCC#N)C(=O)COC(=O)c1ccc2c(c1)C(=O)N(C1CCCCC1)C2=O,x,-9,6.2*,6,-2,-21,106,0,106,0
CCOCCCNC(=S)N1CCCN(c2nc3cc(C)ccc3cc2C#N)CC1,28,-1,0,-5,-1,169,x,x,x,x
C[C@H](CO)N1C[C@H](C)[C@@H](CN(C)S(=O)(=O)c2ccccc2)Oc2c(NC(=O)Nc3ccccc3)cccc2C1=O,x,x,1,x,x,x,100,0,106,0
Cc1cc(C)cc(NC(=O)c2ccc(NC3=NC4CS(=O)(=O)CC4S3)cc2)c1 (stereo not given),x,-11,0.9*,8,0,-14,83,0,95,0
CC(C)c1nc(N2CCN(C(=O)c3ccco3)CC2)c(C#N)c2c1COC(C)(C)C2,x,18,0,-6,x,0,x,x,x,x
CSc1ccccc1C(=O)Nc1ccc(C)c(C)c1,-18,2,1.4*,x,-4,234,108,0,114,0
CN(C)c1ccc(/C=C2\SC(=S)N(Nc3ncc(C(F)(F)F)cc3Cl)C2=O)cc1,5,-7,1.2*,x,-9,88,+,0,237*,1
COC(=O)c1c(NC(=O)CN2C(=O)NC3(CCC(C)CC3)C2=O)sc2c1CCC2 (stereo not given),x,x,0,-22,-6,28,x,x,x,x
Cc1ccsc1CN(C)CC(=O)NCC(=O)Nc1ccc(F)cc1,x,x,0,-17,-4,-20,x,x,x,x
SMILES,WT yeast gro inh,T cruzi repl,Efflux pump inh,CSC inhib,Beta cell apopt,Mot1-301 SUMO,Yeast cmpd fluor,CaMdr1 efflux inh,Cdr2 pump inh,Cdr1 pump inh
CC(C)(C)c1ccc(S(=O)(=O)NCCc2ccncc2)cc1,x,-2,0,23,9,151,x,x,x,x
O=C(COC(=O)c1ccc(S(=O)(=O)N2CCCCC2)cc1)NCc1ccco1,-23,-5,1.6*,6,-4,-11,103,0,103,0
O=C(O)C1Sc2[nH]c(=O)sc2C2c3cc(Br)ccc3OC(=O)C12 (stereo not given),x,-9,1.5*,2,-3,-5,90,0,102,0
COc1ccc(Cn2nnc3c(=O)[nH]c(C4CCN(S(=O)(=O)c5ccc(C)cc5)CC4)nc32)cc1,x,13,0,-3,6,-12,112,0,110,0
Cc1c(NC(C)c2ccccc2O)c(=O)n(-c2ccccc2)n1C (stereo not given),20,7,8.2*,-3,-8,14,106,0,89,0
CN(C)C(CNS(=O)(=O)c1ccc(Cl)cc1F)c1ccco1 (stereo not given),x,x,0,-17,-3,19,x,x,x,x
CCN(CC)c1ccc(/C=N/NC(=O)OC)c(O)c1,-15,x,0,-9,-10,13,x,x,x,x
COc1cc(C#N)c(NC(=O)CN2CCN(CCO)CC2)cc1OC,-11,-15,0,32,-4,27,x,x,x,x
CCOc1ccccc1-c1nc(C(N)=O)c2[nH]c(=O)n(-c3ccccc3)c2n1,-4,8,0,-13,6,98,106,0,96,0
CC1Cc2ccccc2N1S(=O)(=O)c1cccc(C(=O)N2CCN(c3ncccn3)CC2)c1 (stereo not given),19,6,0.9*,51,1,803,106,0,103,0
O=C(c1cc(COc2cccc(C(F)(F)F)c2)on1)N1CCC(c2ccncc2)CC1,x,23,0.5*,31,111*,298,146,3,206*,3
CN(C)S(=O)(=O)c1ccc(C(=O)OC2CCOC2=O)cc1 (stereo not given),x,-19,1.5*,12,3,-25,107,0,108,0
